Measurements taken from ChEMBL document CHEMBL4346667 (Eur J Med Chem, 2019).
Active and inactive are the calls of the source. The calls are words filed in the database; no cut-off is given here.

Assays:
[1] = tested on: MCF7; experiment: Induction of apoptosis in human MCF7 cells assessed as necrotic cells at 10 uM after 24 hrs by Annexin V-FITC/propidium iodide staining-based flow cytometric analysis (reference value: 0.1%); assay type: functional
[2] = tested on: MCF7; experiment: Induction of apoptosis in human MCF7 cells at 1 uM after 48 hrs by Annexin V-FITC/propidium iodide staining-based flow cytometric analysis; assay type: functional, cell-based
In short: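 Log-phase cells were seeded and treated after adhering, for 48 h in cycles of 6 h on and 6 h off. Cells were stained with annexin V (1 µg/mL) and PI (0.5 µg/mL) in Ca2+-enriched binding buffer for 15 min in the dark at room temperature. 10,000 events were read by flow cytometry (FL1 vs FL2). Apoptosis was the sum of early and late stages. At least three repeats.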

[3] = tested on: MCF7; experiment: Induction of apoptosis in human MCF7 cells assessed as early apoptotic cells at 5 uM after 48 hrs by Annexin V-FITC/propidium iodide staining-based flow cytometric analysis (reference value: 9.1%); assay type: functional
In short: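 Log-phase cells seeded in 6-well plates and treated after adhesion; incubated in cycles of 6 h on/6 h off up to 48 h. Collected after PBS washes and trypsin, resuspended in Ca2+-enriched binding buffer. Stained with annexin V (1 µg/mL) plus PI (0.5 µg/mL) 15 min in the dark at room temperature. 10,000 events, FL1 vs FL2. At least three repeats.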

## COc1cc([C@@H]2c3cc4c(cc3[C@@H](O[C@@H]3O[C@@H]5CO[C@@H](C)O[C@H]5[C@H](O)[C@H]3O)[C@H]3COC(=O)[C@H]23)OCO4)cc(OC)c1O [ETOPOSIDE]
[1]
  Activity: 1.4%
[2]
  Activity: inactive
[3]
  Activity: 62.1%
